Published values of several laboratories.
Compare with care: the assays were run in different laboratories.

Structure (SMILES) | target or system | read-out | method | tested at | notes | endpoint | result
O=C1O[C@H]([C@@H](O)CO)C(O)=C1O |  | DPPH scavenging | absorbance | 80 µM |  | inhibition | 53.7%
C[C@@H](O)[C@H]1C(=O)N2C(C(=O)O)=C(S[C@@H]3CN[C@H](C(=O)N(C)C)C3)[C@H](C)[C@H]12 | Serratia fonticola | microbial growth | broth dilution |  | clinical isolate | MIC | 32 µg/mL
CCN(O)N=Nc1ccc(S(=O)(=O)Nc2nccs2)cc1 |  | DPPH scavenging | absorbance | 60 µg/mL |  | inhibition | 9.02%
Oc1ccc(Br)cc1C=NCCN1CCOCC1 |  | DPPH scavenging | absorbance | 120 µM |  | inhibition | 28.6%
Cc1cccc(N(O)N=Nc2ccc(S(=O)(=O)Nc3cc(C)on3)cc2)c1 |  | DPPH scavenging | absorbance | 300 µg/mL |  | inhibition | 37.1%
COc1cc(C=Cc2cc(-c3ccccc3)nc(O)n2)ccc1O |  | DPPH scavenging |  | 50 µg/mL |  | inhibition | 61.6%
CN(O)N=Nc1ccc(S(=O)(=O)Nc2nccs2)cc1 |  | DPPH scavenging | absorbance | 120 µg/mL |  | inhibition | 16.4%
COc1ccc(-c2ccc(-c3ccc(C(=N)N)nc3)s2)cc1 | 786-0 | cell growth or viability |  |  |  | GI50 | 1.88 µM
O=C1O[C@H]([C@@H](O)CO)C(O)=C1O |  | DPPH scavenging |  | 12.5 µg/mL |  | inhibition | 38.9%
O=C(Nc1ccc2c(c1)OC(F)(F)O2)Nc1ccc(Cl)c(C(F)(F)F)c1 | Salmonella | microbial growth |  |  | clinical isolate | MIC | > 100 µM
COc1cc(C=CC(=O)CC(c2ccc([N+](=O)[O-])cc2)n2ccnc2)ccc1O (stereo not drawn) |  | DPPH scavenging |  | 50 µg/mL |  | inhibition | 61.4%
Cn1nnc2c(C(N)=O)ncn2c1=O | MGC-803 | cell growth or viability |  |  |  | EC50 | 356 µM
